Experimental data taken from BindingDB's records for doi:10.1016/j.bmc.2016.04.060 (Chugai Pharmaceutical, 2016).

Target: Phosphatidylinositol 3-kinase regulatory subunit alpha/4,5-bisphosphate 3-kinase catalytic subunit alpha isoform (Homo sapiens, UniProt P27986+P42336)
Experiment: Inhibition of human PI3K p110alpha/p85alpha expressed in baculovirus preincubated for 20 mins followed by addition of phosphorylate phosphatidylinositol-4,5-bisphosphate as substrate and ATP measured after 15 mins by AlphaScreen competition assay
Outline: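 Purified baculovirus-expressed human p110/p85α preincubated with compound 20 min at room temperature. Then 4 µM PI(4,5)P2 and 10 µM ATP (5 mM Hepes pH 7.5, 2.5 mM MgCl2) added for 15 min at 37 °C. PIP3 product detected by AlphaScreen competition using GST-GRP1, biotin-PIP3 and anti-GST acceptor/streptavidin donor beads, 1 h at room temperature.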

Chain of Phosphatidylinositol 3-kinase regulatory subunit alpha/4,5-bisphosphate 3-kinase catalytic subunit alpha isoform (P27986 whole entry, canonical isoform): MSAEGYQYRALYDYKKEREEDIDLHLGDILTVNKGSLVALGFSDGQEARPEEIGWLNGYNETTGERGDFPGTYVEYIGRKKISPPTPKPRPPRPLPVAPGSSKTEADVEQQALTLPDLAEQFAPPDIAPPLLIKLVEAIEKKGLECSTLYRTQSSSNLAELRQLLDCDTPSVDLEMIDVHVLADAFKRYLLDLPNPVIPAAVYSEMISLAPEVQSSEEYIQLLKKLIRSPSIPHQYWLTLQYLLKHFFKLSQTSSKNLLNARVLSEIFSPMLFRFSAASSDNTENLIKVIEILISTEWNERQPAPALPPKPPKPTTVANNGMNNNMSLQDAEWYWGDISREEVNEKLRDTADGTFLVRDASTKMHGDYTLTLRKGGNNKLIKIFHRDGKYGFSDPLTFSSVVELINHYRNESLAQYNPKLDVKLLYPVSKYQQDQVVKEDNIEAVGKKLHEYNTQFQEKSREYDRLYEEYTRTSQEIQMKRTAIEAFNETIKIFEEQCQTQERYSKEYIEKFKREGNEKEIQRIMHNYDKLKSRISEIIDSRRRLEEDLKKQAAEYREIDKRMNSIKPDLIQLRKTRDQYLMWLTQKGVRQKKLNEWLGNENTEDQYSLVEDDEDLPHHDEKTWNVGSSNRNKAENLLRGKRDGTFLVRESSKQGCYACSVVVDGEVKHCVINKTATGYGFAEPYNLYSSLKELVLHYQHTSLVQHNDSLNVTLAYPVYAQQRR
Chain of Phosphatidylinositol 3-kinase regulatory subunit alpha/4,5-bisphosphate 3-kinase catalytic subunit alpha isoform (P42336 whole entry, canonical isoform): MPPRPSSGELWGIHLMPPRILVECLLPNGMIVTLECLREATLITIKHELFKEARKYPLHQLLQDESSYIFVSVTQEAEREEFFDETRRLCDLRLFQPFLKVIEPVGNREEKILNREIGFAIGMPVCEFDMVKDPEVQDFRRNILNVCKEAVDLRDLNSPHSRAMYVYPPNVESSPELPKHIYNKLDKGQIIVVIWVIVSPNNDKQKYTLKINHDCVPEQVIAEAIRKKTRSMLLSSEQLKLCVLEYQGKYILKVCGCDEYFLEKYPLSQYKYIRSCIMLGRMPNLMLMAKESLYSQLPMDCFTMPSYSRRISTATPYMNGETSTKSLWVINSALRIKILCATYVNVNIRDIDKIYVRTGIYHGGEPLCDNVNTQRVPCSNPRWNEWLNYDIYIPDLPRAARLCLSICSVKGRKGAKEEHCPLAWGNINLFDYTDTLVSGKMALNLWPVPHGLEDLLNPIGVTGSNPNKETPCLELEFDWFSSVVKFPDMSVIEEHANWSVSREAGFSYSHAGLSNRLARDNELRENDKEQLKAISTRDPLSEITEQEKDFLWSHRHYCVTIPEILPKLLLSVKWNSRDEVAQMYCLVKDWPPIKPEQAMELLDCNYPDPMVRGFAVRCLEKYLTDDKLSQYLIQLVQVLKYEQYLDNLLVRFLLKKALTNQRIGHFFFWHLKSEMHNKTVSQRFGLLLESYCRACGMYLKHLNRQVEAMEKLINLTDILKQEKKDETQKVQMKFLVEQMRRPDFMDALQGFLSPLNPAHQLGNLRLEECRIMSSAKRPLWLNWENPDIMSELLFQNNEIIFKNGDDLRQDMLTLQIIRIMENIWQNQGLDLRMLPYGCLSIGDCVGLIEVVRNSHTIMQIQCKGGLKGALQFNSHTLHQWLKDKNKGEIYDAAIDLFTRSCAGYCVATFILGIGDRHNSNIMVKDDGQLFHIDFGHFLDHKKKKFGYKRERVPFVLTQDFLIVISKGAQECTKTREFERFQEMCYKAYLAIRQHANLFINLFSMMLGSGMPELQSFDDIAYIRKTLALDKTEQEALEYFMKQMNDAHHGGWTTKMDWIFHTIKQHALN

IC50 [nM]	SMILES
22	CCN1CCN(c2cc(F)c(NC(=O)N3CCc4c(-c5cnc(N)nc5)nc(N5CCOCC5)nc43)c(F)c2)CC1
10	CCN1CCN(c2ccc(NC(=O)N3CCc4c(-c5cnc(N)nc5)nc(N5CCOCC5)nc43)c(C)c2)CC1
